Reference: ChEMBL document CHEMBL3997791, “Nanomolar-Potency Aminophenyl-1,3,5-triazine Activators of the Cystic Fibrosis Transmembrane Conductance Regulator (CFTR) Chloride Channel for Prosecretory Therapy of Dry Eye Diseases” (J Med Chem, 2017)
Active and inactive are the calls of the source. No cut-off for these calls is given here.

Experiments:
[1] = species: Homo sapiens; experiment: Inhibition of ENaC in human primary bronchial epithelial cells assessed as effect on short-circuit current at 10 uM after 10 mins by voltage clamp method
Summary of the method: (§1)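 Primary human bronchial epithelial cells grown at air-liquid interface, mounted in Ussing chambers in symmetrical HCO3−-buffered solutions (95% O2/5% CO2, 37 °C), with Ag/AgCl electrodes. After 10 min preincubation with 10 µM compound, sequential additions were 20 µM amiloride, 20 µM forskolin, 10 µM CFTRinh-172 and 100 µM ATP. Traces represent two to four experiment sets.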

[2] = species: Homo sapiens; experiment: Inhibition of potassium channel in human primary bronchial epithelial cells assessed as effect on short-circuit current at 10 uM after 10 mins by voltage clamp method; summary of the method: as §1
[3] = Suppression of ATP-stimulated elevation of cytoplasmic calcium level in Fischer rat thyroid cells co-expressing YFP and human CFTR at 10 uM incubated for 5 mins by fluo-4 dye based fluorescence assay; assay type: ADME; conditions: thyroid cell
Summary of the method: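 FRT cells in 96-well plates loaded with Fluo-4 NW, pretreated 5 min with 10 μM compound or control; 100 μM ATP added as calcium agonist. Fluorescence followed in plate reader with syringe pumps. Representative of two to four experiment sets.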

[4] = target: T1, Anoctamin-1 (Homo sapiens) (UniProt Q5XXA6); experiment: Activation of human TMEM16A expressed in FRT cells co-expressing YFP assessed as increase in iodide influx at 10 uM measured after 10 mins for 2 to 12 sec by fluorescence assay; assay type: cell-based
T1 sequence (whole entry): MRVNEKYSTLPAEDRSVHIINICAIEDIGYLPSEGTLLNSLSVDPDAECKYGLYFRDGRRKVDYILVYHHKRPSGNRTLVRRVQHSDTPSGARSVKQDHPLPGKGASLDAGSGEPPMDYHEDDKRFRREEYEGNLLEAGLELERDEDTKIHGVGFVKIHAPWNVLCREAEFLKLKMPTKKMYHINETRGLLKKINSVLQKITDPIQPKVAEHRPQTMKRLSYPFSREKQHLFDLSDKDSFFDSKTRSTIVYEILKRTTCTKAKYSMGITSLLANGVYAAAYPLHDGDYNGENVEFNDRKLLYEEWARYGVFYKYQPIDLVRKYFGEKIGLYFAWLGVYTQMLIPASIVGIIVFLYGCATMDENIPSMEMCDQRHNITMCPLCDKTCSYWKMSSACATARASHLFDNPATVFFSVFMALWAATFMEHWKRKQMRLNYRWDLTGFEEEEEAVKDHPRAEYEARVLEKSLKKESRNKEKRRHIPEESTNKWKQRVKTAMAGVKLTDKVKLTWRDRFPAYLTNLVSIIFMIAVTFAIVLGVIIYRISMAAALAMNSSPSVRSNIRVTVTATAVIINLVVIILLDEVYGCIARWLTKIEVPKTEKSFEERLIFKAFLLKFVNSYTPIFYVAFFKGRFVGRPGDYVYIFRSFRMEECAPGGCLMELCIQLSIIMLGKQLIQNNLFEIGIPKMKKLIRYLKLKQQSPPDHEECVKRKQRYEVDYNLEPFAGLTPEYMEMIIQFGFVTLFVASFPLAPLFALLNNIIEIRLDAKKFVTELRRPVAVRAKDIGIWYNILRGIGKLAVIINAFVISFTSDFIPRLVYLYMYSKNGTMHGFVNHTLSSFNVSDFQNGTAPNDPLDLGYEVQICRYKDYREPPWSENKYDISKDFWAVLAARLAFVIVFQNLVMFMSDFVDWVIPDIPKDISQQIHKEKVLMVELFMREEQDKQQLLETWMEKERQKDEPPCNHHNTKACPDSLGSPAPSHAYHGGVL
Summary of the method: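 FRT cells stably coexpressing TMEM16A and YFP-H148Q; compound at 10 μM. Fluorescence quenching read in plate reader after iodide addition (activation) or iodide plus ATP addition (inhibition); initial rate of iodide influx computed as linear measure of channel function. Representative of two to four experiment sets.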

[5] = target: T2, Solute carrier family 12 member 2 (Homo sapiens) (UniProt P55011); experiment: Inhibition of NKCC1 in human primary bronchial epithelial cells assessed as effect on short-circuit current at 10 uM after 10 mins by voltage clamp method
T2 sequence (whole entry): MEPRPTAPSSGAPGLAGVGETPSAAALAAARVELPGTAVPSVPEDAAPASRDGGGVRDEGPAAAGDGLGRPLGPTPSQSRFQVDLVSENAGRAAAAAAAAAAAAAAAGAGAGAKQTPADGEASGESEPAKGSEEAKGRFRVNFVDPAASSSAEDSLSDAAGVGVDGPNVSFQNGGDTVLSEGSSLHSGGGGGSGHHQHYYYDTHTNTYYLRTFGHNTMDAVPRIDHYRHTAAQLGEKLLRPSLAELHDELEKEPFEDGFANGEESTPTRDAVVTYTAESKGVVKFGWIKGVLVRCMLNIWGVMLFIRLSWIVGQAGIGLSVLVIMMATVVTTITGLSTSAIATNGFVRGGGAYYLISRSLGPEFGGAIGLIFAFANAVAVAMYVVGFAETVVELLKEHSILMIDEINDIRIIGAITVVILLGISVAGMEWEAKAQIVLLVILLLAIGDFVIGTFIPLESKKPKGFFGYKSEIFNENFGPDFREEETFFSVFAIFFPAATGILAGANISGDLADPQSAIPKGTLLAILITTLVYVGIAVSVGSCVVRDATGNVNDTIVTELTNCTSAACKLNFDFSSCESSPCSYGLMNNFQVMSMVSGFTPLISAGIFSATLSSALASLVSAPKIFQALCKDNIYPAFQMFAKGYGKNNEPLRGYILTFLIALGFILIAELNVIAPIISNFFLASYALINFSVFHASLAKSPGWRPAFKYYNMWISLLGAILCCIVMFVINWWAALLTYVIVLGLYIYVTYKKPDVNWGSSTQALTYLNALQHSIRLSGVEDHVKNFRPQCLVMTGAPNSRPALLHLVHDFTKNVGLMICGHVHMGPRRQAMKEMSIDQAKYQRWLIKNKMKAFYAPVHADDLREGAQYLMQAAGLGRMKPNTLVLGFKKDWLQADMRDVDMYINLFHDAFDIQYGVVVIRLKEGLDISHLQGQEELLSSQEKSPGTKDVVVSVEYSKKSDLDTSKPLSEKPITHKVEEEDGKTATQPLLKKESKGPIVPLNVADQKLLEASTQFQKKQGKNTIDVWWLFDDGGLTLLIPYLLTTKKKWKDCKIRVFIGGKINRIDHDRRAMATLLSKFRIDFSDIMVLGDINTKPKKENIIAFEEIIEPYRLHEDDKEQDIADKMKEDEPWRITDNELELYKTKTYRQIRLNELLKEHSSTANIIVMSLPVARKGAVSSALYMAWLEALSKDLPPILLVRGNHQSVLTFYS
Summary of the method: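 Primary human bronchial epithelial cultures (air-liquid interface) in Ussing chambers, symmetrical HCO3−-buffered solutions, 95% O2/5% CO2, 37 °C. After 10 min preincubation with 10 μM compound, sequential 20 μM amiloride, 20 μM forskolin, 10 μM CFTRinh-172, 100 μM ATP; short-circuit current recorded under voltage clamp.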

Row | Structure (SMILES) | inhibition [1] | inhibition [2] | Activity [3] | Activity [4] | inhibition [5]
1 | CNc1nc(Nc2ccccc2)nc(OCC(F)(F)C(F)F)n1 | inactive | inactive | Non-Toxic | inactive | inactive
2 | CCN(CC)c1nc(Nc2ccc3ncsc3c2)nc(OC(C(F)(F)F)C(F)(F)F)n1 | inactive | inactive | Non-Toxic | inactive | inactive
